# Assay results pooled from the literature.
# Protocols differ between the studies behind these lines.
# Read-out: enzyme activity
# Mode: inhibitor
# ABL1 Y253F: Tyrosine-protein kinase ABL1 (ABL1, Homo sapiens, UniProt P00519, Y253F)
# ABL1 T315I: Tyrosine-protein kinase ABL1 (ABL1, Homo sapiens, UniProt P00519, T315I)
# ABL1: Tyrosine-protein kinase ABL1 (ABL1, Homo sapiens, UniProt P00519)
SMILES,target,method,tested at,inhibition [%]
COc1cc2ncnc(Nc3ccc(Oc4ccccc4)c(C)c3C)c2cc1OC,ABL1 Y253F,,1 µM,2
CC/C(=N\NC(=O)NCc1cccc(O)c1)c1ccc(O)c(C)c1O,ABL1 T315I,,0.1 µM,-1.5
COc1cc(-c2cc(-c3ccc(N4CCNCC4)cc3)cnc2N)cc(OC)c1OC,"Tyrosine-protein kinase ABL1 (ABL1, Homo sapiens, UniProt P00519, Q252H)",,1 µM,96
O=C(CSc1nc2nccnc2c(=O)n1CCc1ccccc1)Nc1nccs1,ABL1 T315I,,10 µM,2
CN(C)C1CCN(CC#Cc2nn(C3CCCC3)c3nc(NCc4ccccc4)ncc23)C1 (stereo not drawn),ABL1,FRET,10 µM,31
COc1cc2ncnc(Nc3ccc(Oc4ccccc4)cc3C)c2cc1OC,ABL1 T315I,,1 µM,5
CNc1cccc2cc(C(=O)Nc3ccc(C(=O)O)cc3)c(=O)[nH]c12,ABL1,,10 µM,1.8
CS(=O)(=O)Nc1cccc(-c2csc(NC(=O)CSc3nc4nccnc4c(=O)n3CCc3ccccc3)n2)c1,ABL1,,10 µM,2
CNC(=O)c1cc2c(Oc3ccc(NC(=O)C4(C(=O)Nc5ccc(F)cc5)CC4)cc3)ccnc2cc1OC,ABL1 Y253F,radiometric,1 µM,78
